In PubChem BioAssay AID651654 (Broad Institute, 2012):
In all, about 360,000 compounds went through this assay and about 740 (0.21%) were called active.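 How the source made its calls: active means mean lysis activity across replicates of at least 80%, whatever share of replicates individually reach that level; inactive means mean lysis activity below 80%.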 Only a selection was taken, and actives are over-represented in it overall.

assay: Cryptococcus neoformans cell lysis inducers, primary screen, AK release luminescence, single concentration (AID 651654); conditions: C. neoformans lysis, adenylate kinase release luminescence, 4 h; at 15 µM; stronger effect = higher value; normalised: neutral wells 0, clomiphene wells 100
In short: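 Material – Cryptococcus neoformans yeast cells · Quantity – 5 × 10^6 yeast cells/mL · Buffer or medium – YPD medium · Compound – single dose · Timing – 4 h static compound exposure, 37 °C, read 1 h post-reagent · Signal – adenylate kinase release luminescence · Read-out basis – lysis from increased AK signal · Benchmarks – Clomiphene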

| Structure (SMILES) | lysis activity |
| --- | --- |
| COc1ccc(CN(C)C[C@@H]2OCCCC[C@H](C)Oc3ccc(NC(=O)c4ccccc4)cc3C(=O)N([C@H](C)CO)C[C@H]2C)cc1 | -1.71% (inactive) |
| C[C@H](CO)N1C[C@H](C)[C@H](CN(C)S(C)(=O)=O)Oc2ccc(NC(=O)Nc3ccc(F)cc3)cc2C1=O | 0.358% (inactive) |
| C#CCN1C(Cc2ccccc2)C(=O)O[C@H](C2CCCCC2)[C@@H]1/C=C/C1CC1 (some centres not stated) | 5.01% (inactive) |
| CCCN(C)C[C@@H]1OCCCC[C@H](C)Oc2ccc(NS(=O)(=O)c3ccc(C)cc3)cc2C(=O)N([C@H](C)CO)C[C@@H]1C | 98.4% (active) |
| COc1ccccc1-c1ccc2n(c1=O)C[C@@H]1[C@@H](CO)[C@H](C(=O)NCc3ccccc3Cl)N[C@H]21 | -0.428% (inactive) |
| COCC#Cc1cnc2c(c1)C(=O)N([C@@H](C)CO)C[C@H](C)[C@@H](CN(C)Cc1ccccc1)O2 | -2.83% (inactive) |
| CC(=O)N1[C@H](CO)[C@H](c2ccc(-c3ccccc3)cc2)[C@H]1CNC(=O)C1CC1 | 90.2% (active) |
| COc1ccc(CN2[C@@H](CO)[C@@H]3c4ccccc4N(C(=O)Nc4ccccc4)C[C@@H]32)cc1 | 0.269% (inactive) |
| O=C(Nc1ccccc1)N1C[C@H]2[C@@H](c3ccccc31)[C@@H](CO)N2Cc1cocn1 | -2.69% (inactive) |
| O=C(N[C@H]1CC[C@@H](CCNS(=O)(=O)c2ccccc2)O[C@H]1CO)c1cccnc1 | -5.13% (inactive) |
| C[C@@H]1CN([C@H](C)CO)C(=O)Cc2cc(NC(=O)Nc3cccc4ccccc34)ccc2O[C@@H]1CN(C)Cc1ccc(C(=O)O)cc1 | 105% (active) |
| O=C(Nc1ccc(F)cc1)N1C[C@@H]2[C@H](c3ccccc31)[C@H](CO)N2Cc1ccccc1 | -1.33% (inactive) |
| CNC[C@H]1Oc2cc(C#Cc3ccccn3)ccc2S(=O)(=O)N([C@H](C)CO)C[C@@H]1C | -3.09% (inactive) |
| C[C@H](NC(=O)C[C@@H]1CC[C@@H](NC(=O)Cc2ccccn2)[C@@H](CO)O1)c1ccccc1 | 0.182% (inactive) |
| COc1cccc(S(=O)(=O)N[C@H]2CC[C@@H](CC(=O)NCc3ccc(F)cc3)O[C@@H]2CO)c1 | 3.95% (inactive) |
| C[C@@H]1CN([C@@H](C)CO)C(=O)c2cc(NC(=O)CCCN(C)C)ccc2O[C@@H]1CN(C)Cc1ccncc1 | 5.83% (inactive) |
| C[C@@H]1CN([C@@H](C)CO)C(=O)c2cccc(NC(=O)C3CC3)c2O[C@@H]1CN(C)C | 80.7% (active) |
| Cc1noc(C)c1NC(=O)Nc1ccc2c(c1)CC(=O)N([C@@H](C)CO)C[C@H](C)[C@@H](CN(C)CC1CCCCC1)O2 | 4.38% (inactive) |
| C[C@@H](NC(=O)C[C@H]1C=C[C@@H](NC(=O)CN2CCOCC2)[C@@H](CO)O1)c1ccccc1 | 18.8% (inactive) |

| Structure (SMILES) | lysis activity |
| --- | --- |
| Cc1ccc(S(=O)(=O)Nc2ccc3c(c2)C(=O)N([C@@H](C)CO)C[C@H](C)[C@H](CN(C)C(=O)Nc2ccc(C(F)(F)F)cc2)O3)cc1 | 100% (active) |
| COc1ccc(C#Cc2cnc3c(c2)C(=O)N([C@@H](C)CO)C[C@H](C)[C@@H](CN(C)CC2CCOCC2)O3)cc1 | 0.473% (inactive) |
| CCC(=O)Nc1ccc2c(c1)C(=O)N(C)[C@H]1CC[C@H](CC(=O)NC3Cc4ccccc4C3)O[C@H]1CO2 | -0.192% (inactive) |
| C[C@@H]1CN([C@H](C)CO)C(=O)c2cc(NS(=O)(=O)c3cn(C)cn3)ccc2O[C@@H](C)CCCCO[C@H]1CN(C)C | 109% (active) |
| CCC(=O)Nc1ccc2c(c1)C(=O)N(C)C[C@H](OC)[C@H](C)CN(Cc1ccccc1F)[C@H](C)CO2 | 3.58% (inactive) |
| Cc1noc(C)c1S(=O)(=O)Nc1ccc2c(c1)C(=O)N([C@@H](C)CO)C[C@@H](C)[C@@H](CN(C)Cc1ccccc1)OCCCC[C@H](C)O2 | 96.8% (active) |
| O=C(NC[C@@H]1[C@@H](c2ccccc2)[C@H](CO)N1C(=O)C1CCC1)NC1CCCC1 | 94.8% (active) |
| C[C@@H]1CCCCO[C@H](CN(C)C)[C@H](C)CN([C@@H](C)CO)C(=O)c2cc(NS(=O)(=O)c3cn(C)cn3)ccc2O1 | -0.536% (inactive) |
| COc1cccc(S(=O)(=O)N2C[C@@H](O)COC[C@@H]3O[C@H](CC(=O)N4CCN(C)CC4)CC[C@H]32)c1 | 86.2% (active) |
| Cc1ccc(OCCCC(=O)NC(C)c2ccccc2)c(C)c1 (configuration not stated) | 3.6% (inactive) |
| COCC(=O)Nc1ccc2c(c1)OC[C@H](C)N(C(=O)c1ccccn1)C[C@@H](C)[C@H](OC)CN(C)C2=O | 0.52% (inactive) |
| Cc1ccc(S(=O)(=O)Nc2ccc3c(c2)C(=O)N([C@H](C)CO)C[C@@H](C)[C@H](CN(C)C(=O)Nc2ccc(C(F)(F)F)cc2)OCCCC[C@H](C)O3)cc1 | -2.02% (inactive) |
| C/C=C/c1ccc2c(c1)O[C@@H](CN(C)C(=O)NC1CCCC1)[C@@H](C)CN([C@H](C)CO)S2(=O)=O | -13.9% (inactive) |
| Cc1ccc(S(=O)(=O)N(C)C[C@H]2OCc3ccccc3-c3ccccc3C(=O)N([C@@H](C)CO)C[C@@H]2C)cc1 | -0.134% (inactive) |
| C[C@H](CO)N1C[C@H](C)[C@@H](CN(C)C)Oc2cc(C#Cc3ccccc3)ccc2S1(=O)=O | 0.917% (inactive) |
| N#C[C@@H]1[C@@H](c2ccccc2)[C@@H](CO)N1C(=O)Cc1ccccc1 | 116% (active) |
| CO[C@@H]1CN(C)C(=O)c2cc(NC(=O)c3ccccc3)ccc2OC[C@@H](C)N(C(C)=O)C[C@@H]1C | -6.13% (inactive) |
| COc1cccc(S(=O)(=O)Nc2ccc3c(c2)[C@@H]2C[C@@H](CC(=O)NC4CCCCC4)O[C@H](CO)[C@@H]2O3)c1 | 2.9% (inactive) |
